# Results pooled from the literature.
# Each line is one published result; the experiments were not run side by side.
# Read-out: enzyme activity
# Action: inhibitor
# HIPK4: Homeodomain-interacting protein kinase 4 (HIPK4, Homo sapiens, UniProt Q8NE63)
# TcPGFS: TcPGFS (Trypanosoma cruzi, UniProt Q8I6L9)
Structure (SMILES),target,test,conditions,remaining activity
O=C(O)c1ccc2c(c1)nc(Nc1cccc(F)c1)c1ccncc12,HIPK4,radiometric,1 µM,1%
CC1(C)CCC2=C(O1)c1ccccc1C(=O)C2=O,TcPGFS,,200 µM,86%
CC[C@H](C)[C@H](NC(=O)[C@H](CCC(N)=O)NC(=O)[C@H](CC(C)C)NC(=O)[C@H](CCSC)NC(=O)[C@H](CCCCN)NC(=O)[C@H](CO)NC(=O)[C@H](CO)NC(=O)[C@H](CCSC)NC(=O)[C@H](CC(C)C)NC(=O)[C@H](CC(N)=O)NC(=O)[C@@H](NC(=O)[C@@H](NC(=O)[C@H](CO)NC(=O)[C@H](CC(C)C)NC(=O)[C@H](CS)NC(=O)[C@H](CCCNC(=N)N)NC(=O)[C@H](CC(=O)O)NC(=O)[C@H](Cc1c[nH]c2ccccc12)NC(=O)[C@H](Cc1ccccc1)NC(=O)[C@H](C)NC(=O)[C@H](CCC(=O)O)NC(=O)[C@@H](N)CCCCN)C(C)C)[C@@H](C)CC)C(=O)N[C@@H](CC(N)=O)C(=O)N[C@@H](C)C(=O)O,"Cyclin-dependent kinase 5, with p25 (CDK5, Homo sapiens, UniProt Q00535)",radiometric,"50 µM, 20 min",80%
CCCOc1ccc(OC)c(F)c1C(=O)c1ccc(C(=O)N[C@@H]2CNC[C@H]2NC(=O)c2ccc3[nH]ncc3c2)cc1,"Ribosomal protein S6 kinase alpha-1 (Rps6ka1, Rattus norvegicus, UniProt Q63531)",,0.1 µM,119%
O=C(O)c1ccc2c(c1)nc(NCCc1ccccc1)c1ccncc12,HIPK4,radiometric,1 µM,5%
CC1=CC(=O)c2ccccc2C1=O,TcPGFS,,200 µM,68%
Cc1ccc(C(=O)Nc2ccc(CN3CCN(C)CC3)c(C(F)(F)F)c2)cc1C#Cc1cnc2cccnn12,"Wee1-like protein kinase 2 (WEE2, Homo sapiens, UniProt P0C1S8)",,23.5 nM,96%
O=C(O)c1ccc2c(c1)nc(Nc1ccc(Cl)cc1)c1ncncc12,HIPK4,radiometric,1 µM,62%
COc1cc(Cl)c(C(=O)N[C@@H](CN[C@H]2CC[C@@H](N)CC2)Cc2ccc(C#N)cc2)cc1-c1ccc(CN[C@H](C)c2ccc(C)cc2)o1,"Cyclin-dependent kinase-like 2 (CDKL2, Homo sapiens, UniProt Q92772)",,1 µM,93%
